ABHD4 inh – inhibits mouse alpha/beta hydrolase domain 4; Q8VD66; purified mABHD4, FP-Rh probe fluorescence polarization; inhibition, % at 8.92 µM; 370,000 tested, 0.54% active;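 active = inhibition exceeding the mean over every tested compound plus 3 SD, cut at about 30% in these data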
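Test system: mABHD4 protein; Read-out basis: % inhibition; Incubation: 45 min + 60 min at 25 °C; Repeats: single replicate; Technique: fluorescence polarization with parallel and perpendicular emission, 525/598 nm; Compound: 8.92 µM, single dose; Benchmarks: full inhibition S159A mutant plus DMSO, zero as sample-well median.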
SIAE primary – blocks human sialic acid acetylesterase; Q9HAT2; SIAE FP-Rh probe binding, fluorescence polarization; inhibition, % at 9.66 µM; 370,000 tested, 0.69% active; AID 1053197;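 active = inhibition above a cutoff: mean of compounds within the control limits plus 3 SD of those, cut at about 17% in these data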
Target sequence (Q9HAT2 whole entry, looked up): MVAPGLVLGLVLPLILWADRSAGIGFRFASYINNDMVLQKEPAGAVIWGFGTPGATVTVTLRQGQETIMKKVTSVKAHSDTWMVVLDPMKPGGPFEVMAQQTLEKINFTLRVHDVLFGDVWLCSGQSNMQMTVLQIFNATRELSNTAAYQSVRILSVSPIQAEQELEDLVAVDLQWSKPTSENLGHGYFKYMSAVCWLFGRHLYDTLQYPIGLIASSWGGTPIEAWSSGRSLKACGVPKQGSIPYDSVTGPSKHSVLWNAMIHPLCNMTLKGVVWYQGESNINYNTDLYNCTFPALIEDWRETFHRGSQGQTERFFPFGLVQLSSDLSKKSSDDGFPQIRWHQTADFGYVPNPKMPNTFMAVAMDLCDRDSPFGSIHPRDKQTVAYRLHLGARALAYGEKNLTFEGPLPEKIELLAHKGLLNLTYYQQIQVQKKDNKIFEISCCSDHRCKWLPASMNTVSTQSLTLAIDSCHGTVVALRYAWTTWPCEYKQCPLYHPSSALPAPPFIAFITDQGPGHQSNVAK
HTRA1 inh – HTRA1 (human) protease inhibition. Q92743. recombinant HTRA1, FP-rhodamine activity-based probe, fluorescence polarization. inhibition, % at 5.96 µM. 340,000 tested, 0.5% active. AID 504803; in the data active = inhibition above about 36%
JMJD2C inh – blocks human GASC-1 demethylase activity | Q9H3R0 | GST-JMJD2C(1-420) H3K9me3 demethylation, DELFIA europium | inhibition, % at 2.35 µM | 330,000 tested, 0.069% active;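 active = more than half of a compound's replicate wells show inhibition beyond 50%, single wells judged on their own value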;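 also: signal counts dimethyl H3K9 product captured on neutravidin plate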
PRMT1 FP inh – PRMT1 (human) inhibition, primary screen | Q99873 | recombinant PRMT1, activity-based probe fluorescence polarization | inhibition, % at 2.79 µM | 370,000 tested, 1.3% active;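 active = inhibition above about 21% made by adding two undisclosed values, limit read from the data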
SIAE confirm – confirmation of human SIAE inhibitors; shares compounds with SIAE primary; SIAE FP-Rh activity-based probe, fluorescence polarization; inhibition, % at 9.66 µM; 2,300 tested, 13% active; AID 1117263;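 active = mean inhibition of the replicates above the hit cutoff set in the primary screen, cut at about 17% in these data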;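 also: inhibitors lower polarization as more probe stays unbound to SIAE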
Large screens that a line does not name were inactive (follow-up assays come after a bar, where shown). In the library only some 2.4% were active in any assay of this set; here they are far more common.

Cc1cc(-c2csc(NC(=O)C3=COCCO3)n2)c(C)n1C	SIAE primary 26 | SIAE confirm inactive
CCOC(=O)CN1C(=O)N(c2ccc(OC)cc2)[C@H]2CC3c4ccccc4C[C@]3(C)[C@@H](C(=O)N(C)C3CCCCC3)C[C@H]21 (stereo partly specified)	none (no result: HTRA1 inh, JMJD2C inh)
Cc1ccsc1C(=O)N1CCCC1(C)C(=O)NCC(C)C (stereo unspecified)	none (no result: HTRA1 inh, JMJD2C inh)
Nc1sc(-c2ccccc2)cc1C(=O)NCCc1c[nH]c2ccccc12	SIAE primary 26 (no result: HTRA1 inh, JMJD2C inh) | SIAE confirm inactive
CCOC(=O)[C@]12CCCC=C1N(Cc1ccc3c(c1)OCO3)C(=O)[C@H](CC(=O)N1CCN(C(=O)C3CC3)CC1)C2	none (no result: HTRA1 inh, JMJD2C inh)
O=C(NCc1ccccc1)C1(C(=O)C2CC2)CC(c2ccccn2)=NO1 (stereo unspecified)	none (no result: HTRA1 inh, JMJD2C inh)
O=C(Cn1cnc2c(cnn2-c2ccccc2)c1=O)c1ccc(Cl)cc1	SIAE primary 38.8 | SIAE confirm inactive
COC(=O)[C@]12C[C@H](CC(=O)NCc3ccc(OC)c(OC)c3)C(=O)N(Cc3ccc(Cl)cc3Cl)C1=C[C@H](C(C)C)O[C@@H]2C1CC1	none (no result: HTRA1 inh, JMJD2C inh)
CCOC(=O)CSc1nc2c(sc(=S)n2-c2ccccc2)c(=O)n1-c1ccc(OC)cc1OC	none
C=CCc1cccc(CNc2nc3ccccc3n2CC)c1O	none
O=C1CC(c2ccco2)CC(O)=C1C=Nc1ccccc1-c1ccccc1 (stereo unspecified)	SIAE primary 27 | SIAE confirm inactive
COCCNC(=O)c1cc2c(c(-c3cccc(C#CC(C)(C)O)c3)n1)[C@@H](CCO)N(S(=O)C(C)(C)C)C2 (stereo partly specified)	none (no result: HTRA1 inh, JMJD2C inh)
CCOC(=O)N1CCN(C(=O)C[C@H]2C[C@@]3(C(=O)OC)C(=C[C@H](C(C)C)O[C@@H]3C3CC3)N(CCC3=CCCCC3)C2=O)CC1	none (no result: HTRA1 inh, JMJD2C inh)
COC(=O)C1CCCCN1C(=O)c1ccc2oc(C(C)C)nc2c1 (stereo unspecified)	SIAE primary 17 | SIAE confirm inactive
O=C(CCNc1ccc(Cl)cc1)c1cccs1	none
COc1cccc(OCC(=O)NNC(=O)c2ccc(-c3ccccc3)cc2)c1	none
O=C(Nc1ccc(Nc2ccccc2)cc1)c1cc([N+](=O)[O-])ccc1Cl	SIAE primary 24 | SIAE confirm inactive
O=C(O)CCc1n[nH]c(=S)[nH]c1=O	SIAE primary 17 | SIAE confirm inactive
COc1cc(/C=N/Nc2ccc(C(F)(F)F)cn2)cc(OC)c1O	SIAE primary 18 | SIAE confirm inactive
COC(=O)C[C@@H]1CC[C@H]2[C@@H](COc3ccc(NC(=O)c4ccc(C(F)(F)F)cc4)cc3C(=O)N2C)O1	none (no result: HTRA1 inh, JMJD2C inh)
Cc1ccc(CN2CCN(Cc3cc(=O)c4ccccc4[nH]3)CC2CCO)o1 (stereo unspecified)	SIAE primary 17.1 | SIAE confirm inactive
COC(=O)Oc1ccc(/C=N/NC(=O)CN(c2ccccc2Br)S(C)(=O)=O)cc1OC	SIAE primary 21.7 | SIAE confirm inactive
CCCC(=O)OC12CCCN(C1)/C(=C/c1ccccc1)C2 (stereo unspecified)	none (no result: HTRA1 inh, JMJD2C inh)
Cc1ccc(-c2csc(N/N=C/c3ccco3)n2)c(C)c1	SIAE primary 19 | SIAE confirm inactive
CCOC(=O)C1=C(c2ccccc2)NC(=O)NC1c1ccc(O)c(OCC)c1 (stereo unspecified)	SIAE primary 18.7 | SIAE confirm inactive
O=C(CCN1CCCCCC1)c1ccccc1	none
COc1cccc(/C=N/Nc2nc(Nc3ccc([N+](=O)[O-])cc3)nc(N3CCCC3)n2)c1O	SIAE primary 19.0 (no result: HTRA1 inh) | SIAE confirm inactive
CC1=C(C(=O)N(C(C)C)C(C)C)CC(CC(=O)NC(c2ccccc2)c2ccccc2)C(=O)N1Cc1ccc(C(C)(C)C)cc1 (stereo unspecified)	none (no result: HTRA1 inh, JMJD2C inh)
C=CCn1c(SCC(=O)N(CC)C2CCS(=O)(=O)C2)nc2sc3c(c2c1=O)CCC3 (stereo unspecified)	SIAE primary 18 | SIAE confirm inactive
Cc1c(N)cccc1N	none
COc1ccccc1NS(=O)(=O)c1ccc(N/N=C/C=C/c2ccccc2[N+](=O)[O-])c([N+](=O)[O-])c1	none
COc1ccc(OC)c(/C=N\Nc2nccs2)c1	SIAE primary 18 | SIAE confirm inactive
CCCCCCCCNC(=O)C1CSCCS(=O)(=O)N1Cc1ccccc1 (stereo unspecified)	none (no result: HTRA1 inh, JMJD2C inh)
CNc1oc(Cc2cccc3ccccc23)nc1C#N	SIAE primary 18 | SIAE confirm inactive
CCc1ccccc1Nc1nc2ccccc2n1CC	none
Cc1sc(NC(=O)CSc2nc(N)cc(N)n2)c(C#N)c1C	none
O=C(N/N=C/c1ccc(O)cc1O)c1ccc(NC(=O)C2CCCCC2)cc1	SIAE primary 26.0 | SIAE confirm inactive
CC1=C(C(=O)OC(C)C)C(c2ccc(Cl)cc2)n2c(s/c(=C\c3ccc(OCC(=O)O)cc3)c2=O)=N1 (stereo unspecified)	none
CN1C(=O)C(O)(C2COC(C)(C)CC2=O)c2ccccc21 (stereo unspecified)	none
CC(C)Nc1nc(NCCOc2ccccc2Cl)c2sc(-c3ccccc3)cc2n1	SIAE primary 19 (no result: HTRA1 inh, JMJD2C inh) | SIAE confirm 20
COc1ccc(Cn2ccnc2CO)cc1[N+](=O)[O-]	SIAE primary 19 | SIAE confirm inactive
N#Cc1ccc(CSc2nc3sc4c(c3c(=O)n2-c2ccc(Br)cc2)CCCC4)cc1	none (no result: HTRA1 inh, JMJD2C inh)
CC1=CCC(C(=O)O)C(C(=O)NC2CCCCC2)C1 (stereo unspecified)	SIAE primary 22 | SIAE confirm inactive
O=C(NNC(=O)c1ccc2c(=O)n3c(nc2c1)CCC3)c1ccc(F)cc1	SIAE primary 22.9 | SIAE confirm inactive
COc1ccc(OC)c(NC(=O)CSc2nc3[nH]c(=O)cc(O)c3s2)c1	SIAE primary 19 | SIAE confirm inactive
O=C(CCN1C(=O)/C(=C\c2ccccc2)SC1=S)NNC(=O)c1cccnc1	none
c1ccc(Oc2ccc(-c3ccnc4nc(N5CCN(c6ccccc6)CC5)nn34)cc2)cc1	SIAE primary 22 | SIAE confirm inactive
CC(C(Sc1ccccc1N)c1ccccc1)[N+](=O)[O-] (stereo unspecified)	SIAE primary 17, PRMT1 FP inh 53 | SIAE confirm inactive
O=C1CC(c2ccco2)CC(O)=C1C=Nc1cc(Cl)ccc1O (stereo unspecified)	none
CCCc1n[nH]c2c1C(=O)C(C(=O)OC)C(C)(C)C2 (stereo unspecified)	none
O=C(N/N=C/c1cn(Cc2ccccc2)c2ccccc12)c1cc(O)cc(O)c1	SIAE primary 20 | SIAE confirm inactive
Fc1ccc(-c2n[nH]c(=S)n2N=Cc2ccc(OCc3ccccc3)cc2)cc1	none (no result: HTRA1 inh, JMJD2C inh)
COCCNc1nc(NCCOc2ccccc2)c2sc(-c3ccccc3)cc2n1	SIAE primary 22 (no result: HTRA1 inh, JMJD2C inh) | SIAE confirm 21
Cc1cc(NS(=O)(=O)c2ccc(NC(=O)Cc3ccc(Cl)c(Cl)c3)cc2)on1	none (no result: HTRA1 inh, JMJD2C inh)
COc1ccccc1CNc1nc(NC(C)C)nc2cc(-c3ccccc3)sc12	SIAE primary 22 (no result: HTRA1 inh, JMJD2C inh) | SIAE confirm 28
CCOc1cc(C(N)=O)cc(Cl)c1OCC	SIAE primary 17 | SIAE confirm inactive

From PubChem
